{
  "source": "ChEMBL document CHEMBL3407438",
  "about": "“Discovery of potent, orally bioavailable, small-molecule inhibitors of WNT signaling from a cell-based pathway screen” (J Med Chem, 2015)",
  "key": {"[1]": {"assay": "Tmax in NMRI mouse at 0.5 mg/kg, po", "type": "ADME, organism-based", "parameters": "dose 0.5 mg/kg, route oral", "details": "in vivo", "how_it_was_run": "(§1)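 Female NMRI mice (n = 5) given a single iv bolus (0.2 mg/kg per compound) or oral gavage (0.5 mg/kg per compound) as a cassette, in DMSO/PEG 200/water. Serial retro-orbital blood was drawn under isoflurane from 3 animals per route at 0.1 (iv), 0.25 (po), 0.5, 1, 2, 4 and 6 h. Plasma was quantified by LC–MS/MS.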"}, "[2]": {"assay": "Tmax in Wistar rat at 0.2 mg/kg, iv", "type": "ADME, organism-based", "parameters": "dose 0.2 mg/kg, route intravenous", "details": "in vivo", "how_it_was_run": "(§2)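 Male Wistar rats (n = 6) received cassette dosing, either iv bolus at 0.2 mg/kg or oral gavage at 0.5 mg/kg per compound, in DMSO/PEG 200/water. Plasma levels were measured by UPLC–MS/MS.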"}, "[3]": {"assay": "Antitumor activity against human COLO205-F1756 clone 4 cells harboring APC mutant xenografted in CrTac:NCr-Foxn1nu mouse assessed as reduction in tumor weight at 70 mg/kg, po bid for 9 days relative to control", "type": "functional, COLO 205", "parameters": "scale not given: the % may be the effect or the level left", "how_it_was_run": "(§3)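 Female athymic nude mice were implanted sc in the flank with 3 million COLO205-F1756 clone 4 cells. At about 100 mm3, groups of n = 8 were gavaged at 70 mg/kg bid or with vehicle (10% DMSO, 5% Tween 20 in saline). Luminescent flux was imaged after sc D-luciferin 2 and 6 h post final dose, then tumours were excised and weighed. Mann–Whitney U test.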"}, "COLO 205 [4]": {"system": "COLO 205", "assay": "Effect on TCF1 level in human COLO205-F1756 clone 4 cells harboring APC mutant and TCF/LEF responsive element at 350 nM by immunoblotting", "type": "functional, cell-based"}, "cells": {"assay": "cells", "details": "Homo sapiens, RKO-F1522, 24 h"}, "[5]": {"assay": "Antitumor activity against human COLO205-F1756 clone 4 cells harboring APC mutant xenografted in CrTac:NCr-Foxn1nu mouse assessed as reduction in flux normalized to tumor weight at 70 mg/kg, po bid for 9 days relative to control", "type": "functional, COLO 205", "parameters": "scale not given: the % may be the effect or the level left", "how_it_was_run": "as §3"}, "in vivo": {"assay": "in vivo", "details": "Wistar, rat, iv, 0.2 mg/kg"}, "[6]": {"assay": "Clearance in Wistar rat at 0.2 mg/kg, iv", "type": "ADME, organism-based", "parameters": "dose 0.2 mg/kg, route intravenous", "details": "in vivo", "how_it_was_run": "as §2"}, "[7]": {"assay": "Half life in NMRI mouse at 0.2 mg/kg, iv", "type": "ADME, organism-based", "parameters": "dose 0.2 mg/kg, route intravenous", "details": "in vivo", "how_it_was_run": "as §1"}, "[8]": {"assay": "Volume of distribution at steady state in Wistar rat at 0.2 mg/kg, iv", "type": "ADME, organism-based", "parameters": "dose 0.2 mg/kg, route intravenous", "details": "in vivo, read-out: Vdss", "how_it_was_run": "as §2"}, "[9]": {"assay": "Tmax in Wistar rat at 0.5 mg/kg, po", "type": "ADME, organism-based", "parameters": "dose 0.5 mg/kg, route oral", "details": "in vivo", "how_it_was_run": "as §2"}, "[10]": {"assay": "Tmax in NMRI mouse at 0.2 mg/kg, iv", "type": "ADME, organism-based", "parameters": "dose 0.2 mg/kg, route intravenous", "details": "in vivo", "how_it_was_run": "as §1"}, "[11]": {"assay": "AUC in NMRI mouse at 0.2 mg/kg, iv", "type": "ADME, organism-based", "parameters": "dose 0.2 mg/kg, route intravenous", "details": "plasma", "how_it_was_run": "as §1"}, "[12]": {"assay": "Thermodynamic aqueous solubility of the compound in phosphate buffer at pH 7.4", "type": "physicochemical", "how_it_was_run": "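Kinetic and thermodynamic aqueous solubilities were measured in phosphate buffer at pH 7.4.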"}, "[13]": {"assay": "Drug uptake in tumor of human COLO205-F1756 clone 4 cells harboring APC mutant xenografted CrTac:NCr-Foxn1nu mouse at 70 mg/kg, po bid for 9 days measured after 2 to 6 hrs", "type": "ADME, organism-based, COLO 205", "parameters": "dose 70 mg/kg, route oral", "details": "in vivo", "how_it_was_run": "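In COLO205-F1756 clone 4 xenograft-bearing nude mice dosed orally at 70 mg/kg bid, cardiac blood and tumours were taken 2 and 6 h after the final dose. Tumours were homogenized in 3 v/w PBS, methanol-extracted with internal standard, and total levels were measured by UPLC–MS/MS (MRM, positive ion).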"}, "[14]": {"assay": "AUC in Wistar rat at 0.2 mg/kg, iv", "type": "ADME, organism-based", "parameters": "dose 0.2 mg/kg, route intravenous", "details": "plasma", "how_it_was_run": "as §2"}, "Cytochrome P450 2C8": {"biological_target": "T1, Cytochrome P450 2C8 (Homo sapiens, UniProt P10632)", "T1 sequence (P10632 whole entry)": "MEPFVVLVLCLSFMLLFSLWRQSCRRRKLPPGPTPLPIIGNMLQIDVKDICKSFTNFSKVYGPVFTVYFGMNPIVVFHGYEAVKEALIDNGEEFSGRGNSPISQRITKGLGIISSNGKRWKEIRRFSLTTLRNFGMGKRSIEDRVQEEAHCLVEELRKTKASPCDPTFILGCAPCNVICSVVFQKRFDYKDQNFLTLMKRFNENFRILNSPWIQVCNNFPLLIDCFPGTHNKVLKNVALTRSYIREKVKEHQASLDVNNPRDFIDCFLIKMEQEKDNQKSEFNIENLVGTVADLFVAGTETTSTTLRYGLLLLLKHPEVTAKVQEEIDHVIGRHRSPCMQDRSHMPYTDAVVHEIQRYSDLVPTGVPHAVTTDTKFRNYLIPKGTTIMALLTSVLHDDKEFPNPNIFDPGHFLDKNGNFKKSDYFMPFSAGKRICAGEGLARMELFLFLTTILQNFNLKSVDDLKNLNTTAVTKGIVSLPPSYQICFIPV", "assay": "Inhibition of CYP2C8 (unknown origin)", "type": "ADME"}, "COLO 205 [15]": {"system": "COLO 205", "assay": "Effect on TCF4 level in human COLO205-F1756 clone 4 cells harboring APC mutant and TCF/LEF responsive element at 350 nM by immunoblotting", "type": "functional, cell-based"}, "[16]": {"assay": "AUC in NMRI mouse at 0.5 mg/kg, po", "type": "ADME, organism-based", "parameters": "dose 0.5 mg/kg, route oral", "details": "plasma", "how_it_was_run": "as §1"}},
  "note": "Activity calls are given as the source filed them. No cut-off for these calls is given here.",
  "data": [
    {"compound": "Cn1cc(-c2ccc(-c3cncc(Cl)c3N3CCC4(CCNC4=O)CC3)cc2)cn1", "values": [
      {"measurement": "Tmax", "setting": "[1]", "value": 15, "unit": "min"},
      {"measurement": "Tmax", "setting": "[2]", "value": 6, "unit": "min"},
      {"measurement": "Activity", "setting": "[3]", "value": 37.5, "unit": "%"},
      {"measurement": "Activity", "setting": "COLO 205 [4]", "value": "inactive"},
      {"measurement": "IC50", "setting": "cells", "value": "> 10", "unit": "µM"},
      {"measurement": "Activity", "setting": "[5]", "value": 80, "unit": "%"},
      {"measurement": "half-life", "setting": "in vivo", "value": 58.2, "unit": "min"},
      {"measurement": "clearance", "setting": "[6]", "value": 26, "unit": "mL/min/kg"},
      {"measurement": "half-life", "setting": "[7]", "value": 33, "unit": "min"},
      {"measurement": "Vd", "setting": "[8]", "value": 1.8, "unit": "L/kg"},
      {"measurement": "Tmax", "setting": "[9]", "value": 15, "unit": "min"},
      {"measurement": "Tmax", "setting": "[10]", "value": 6, "unit": "min"},
      {"measurement": "AUC", "setting": "[11]", "value": 107, "unit": "ng·h/mL"},
      {"measurement": "Therm_solubility", "setting": "[12]", "value": 6, "unit": "µg/mL"},
      {"measurement": "Drug uptake", "setting": "[13]", "value": "Active"},
      {"measurement": "AUC", "setting": "[14]", "value": 130, "unit": "ng·h/mL"},
      {"measurement": "inhibition (INH)", "setting": "Cytochrome P450 2C8", "value": "Not Active"},
      {"measurement": "Activity", "setting": "COLO 205 [15]", "value": "inactive"},
      {"measurement": "AUC", "setting": "[16]", "value": 143, "unit": "ng·h/mL"}
    ]}
  ]
}
